Active and inactive are the calls of the source. The rule behind the calls is not given here.

Series [1] in a line: Toxicity in C57BL6/J mouse model of OVX-induced bone loss assessed as effect on bone formation by measuring mineralizing surface per trabecular bone surface level in femoral metaphysis at 20 mg/kg, ip QD for 4 weeks by histomorphometry (27.90 +/ 8.22 %). It is filed as organism-based. Particulars: in vivo, 672 h.
In series [2] the test system is Mus musculus. Description: Antiosteoporotic activity in C57BL6/J mouse model of OVX-induced bone loss assessed as serum CTX-1 level […] at 20 mg/kg, ip QD for 4 weeks (165.38 +/- 54.93 %). It is filed as functional.
Series [3] can be described thus: Toxicity in C57BL6/J mouse model of OVX-induced bone loss assessed as effect on bone formation by measuring bone formation rate per trabecular bone surface level in femoral metaphysis at 20 mg/kg, ip BID for 4 weeks by histomorphometry ([…]). It is filed as organism-based. The following applies: in vivo, 672 h.
Series [4] in a line: Toxicity in C57BL6/J mouse model of OVX-induced bone loss assessed as effect on bone formation by measuring mineralizing mineral apposition rate level in femoral metaphysis at 20 mg/kg, ip QD for 4 weeks by histomorphometry (1.62 +/ 0.21 um/d (lcm)). It is filed as organism-based. Particulars: in vivo, 672 h.
A short description of series [5]: Toxicity in C57BL6/J mouse model of OVX-induced bone loss assessed as effect on bone formation by measuring number of osteoblasts per bone surface level in femoral metaphysis at 20 mg/kg, ip QD for 4 weeks by histomorphometry (4.55 +/ 2.53 /mm). Particulars: in vivo, 672 h. It is filed as organism-based. In short, it runs like this: (§1)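 OVX mice, 12 weeks old, ip 20 mg/kg q.d. or b.i.d. for 4 weeks in CMC/Tween 80 vehicle. Distal right femur taken day 28. Static trabecular parameters measured on one 4-µm Masson-Goldner trichrome section, ROI 0.75 mm². n=10 per group, 9 in OVX+vehicle.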

Series [6] can be described thus: Toxicity in C57BL6/J mouse model of OVX-induced bone loss assessed as effect on osteoclast numbers per bone perimeter at 20 mg/kg, IP QD for 4 weeks. It is filed as organism-based. The following applies: in vivo, 672 h. In short, it runs like this: as §1
In series [7] the test system is Mus musculus. Description: Antiosteoporotic activity in C57BL6/J mouse model of OVX-induced bone loss assessed as trabecular separation level in femoral metaphysis at 20 mg/kg, ip QD for 4 weeks by histomorphometry (319.80 +/- 106.52 um). It is filed as functional. In short, it runs like this: as §1
Series [8] concerns the target Triple functional domain protein (Homo sapiens) (UniProt O75962). Description: Inhibition of C-terminal 6-histidine tagged human TRIOGEF1 (R1232 to T1550 residues) expressed in Escherichia coli assessed as reduction in nucleotide exchange efficiency at 20 to 60 uM by N-methylanthraniloyl-GDP fluorescence based nucleotide exchange assay. Particulars: dose microM 20-60. Summed up:
(§2)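 Mant-GDP-loaded His-tagged human RAC1 at 2.0 µM with 100 nM DOCK5 (residues 1212-1642) or TRIOGEF1 (R1232-T1550), both E. coli-expressed. Buffer: 50 mM Tris pH 8, 300 mM NaCl, 2 mM MgCl2, 1 mM DTT, 1% DMSO, 25 °C. Reaction started with 100 µM GTP. Fluorescence decay read at ex 360/em 440 nm, kobs by single-exponential fit, compound at 0, 20 or 60 µM, duplicates, as % of activity.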

Series [9] is described as follows: Toxicity in C57BL6/J mouse model of OVX-induced bone loss assessed as effect on bone formation by measuring osteoblast surface per trabecular bone surface level in femoral metaphysis at 20 mg/kg, ip QD for 4 weeks by histomorphometry (5.03 +/ 2.92 %). It is filed as organism-based. The following applies: in vivo, 672 h. In short, it runs like this:
as §1

The test system of series [10] is Mus musculus. Description: Antiosteoporotic activity in C57BL6/J mouse model of OVX-induced bone loss assessed as structure model index level in tibial metaphysis at 20 mg/kg, ip BID for 4 weeks by microCT analysis (1.92 +/- 0.19). It is filed as functional. The following applies: dose […].
In series [11] the test system is Mus musculus. Description: Antiosteoporotic activity in C57BL6/J mouse model of OVX-induced bone loss assessed as serum CTX-1 level […] at 20 mg/kg, ip BID for 4 weeks (165.38 +/- 54.93 %). It is filed as functional.
Series [12] has as its target Dedicator of cytokinesis protein 5 (Homo sapiens, UniProt Q9H7D0). In words: Inhibition of C-terminal 6-histidine tagged human DOCK5 (1212 to 1642 residues) expressed in Escherichia coli assessed as reduction in nucleotide exchange efficiency at 20 to 60 uM by N-methylanthraniloyl-GDP fluorescence based nucleotide exchange assay. Particulars: dose microM 20-60. Summed up: as §2

In series [13] the test system is Mus musculus. Description: Antiosteoporotic activity in C57BL6/J mouse model of OVX-induced bone loss assessed as cortical thickness level in tibial diaphysis at 20 mg/kg, ip QD for 4 weeks by microCT analysis (179.27 +/- 7.57 um). It is filed as functional.
Series [14] in a line: Toxicity in C57BL6/J mouse model of OVX-induced bone loss assessed as effect on body weight at 20 mg/kg, IP QD for 4 weeks. It is filed as organism-based. The following applies: in vivo, 672 h. In short, it runs like this: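 Body weight tracked in 12-week-old OVX C57BL6/J mice during 4 weeks of ip 20 mg/kg q.d. or b.i.d. dosing in 0.485% carboxymethylcellulose/3% Tween 80, 10 mL/kg.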

Series [15] is described as follows: Toxicity in C57BL6/J mouse model of OVX-induced bone loss assessed as effect on bone formation by measuring osteocalcin level at 20 mg/kg, ip QD for 4 weeks (1.62 +/ 0.21 m3/um2/y). It is filed as organism-based. The following applies: in vivo, 672 h.
For series [16], the system named is Mus musculus. In words: Antiosteoporotic activity in C57BL6/J mouse model of OVX-induced bone loss assessed as cortical thickness level in tibial diaphysis at 20 mg/kg, ip BID for 4 weeks by microCT analysis (179.27 +/- 7.57 um). It is filed as functional.
The test system of series [17] is Mus musculus. Description: Antiosteoporotic activity in C57BL6/J mouse model of OVX-induced bone loss assessed as trabecular number level in femoral metaphysis at 20 mg/kg, ip BID for 4 weeks by histomorphometry (2.99 +/- 0.80 /mm). It is filed as functional. Summed up: as §1

Dedicator of cytokinesis protein 5, sequence (Q9H7D0 whole entry, the tested form may be a part): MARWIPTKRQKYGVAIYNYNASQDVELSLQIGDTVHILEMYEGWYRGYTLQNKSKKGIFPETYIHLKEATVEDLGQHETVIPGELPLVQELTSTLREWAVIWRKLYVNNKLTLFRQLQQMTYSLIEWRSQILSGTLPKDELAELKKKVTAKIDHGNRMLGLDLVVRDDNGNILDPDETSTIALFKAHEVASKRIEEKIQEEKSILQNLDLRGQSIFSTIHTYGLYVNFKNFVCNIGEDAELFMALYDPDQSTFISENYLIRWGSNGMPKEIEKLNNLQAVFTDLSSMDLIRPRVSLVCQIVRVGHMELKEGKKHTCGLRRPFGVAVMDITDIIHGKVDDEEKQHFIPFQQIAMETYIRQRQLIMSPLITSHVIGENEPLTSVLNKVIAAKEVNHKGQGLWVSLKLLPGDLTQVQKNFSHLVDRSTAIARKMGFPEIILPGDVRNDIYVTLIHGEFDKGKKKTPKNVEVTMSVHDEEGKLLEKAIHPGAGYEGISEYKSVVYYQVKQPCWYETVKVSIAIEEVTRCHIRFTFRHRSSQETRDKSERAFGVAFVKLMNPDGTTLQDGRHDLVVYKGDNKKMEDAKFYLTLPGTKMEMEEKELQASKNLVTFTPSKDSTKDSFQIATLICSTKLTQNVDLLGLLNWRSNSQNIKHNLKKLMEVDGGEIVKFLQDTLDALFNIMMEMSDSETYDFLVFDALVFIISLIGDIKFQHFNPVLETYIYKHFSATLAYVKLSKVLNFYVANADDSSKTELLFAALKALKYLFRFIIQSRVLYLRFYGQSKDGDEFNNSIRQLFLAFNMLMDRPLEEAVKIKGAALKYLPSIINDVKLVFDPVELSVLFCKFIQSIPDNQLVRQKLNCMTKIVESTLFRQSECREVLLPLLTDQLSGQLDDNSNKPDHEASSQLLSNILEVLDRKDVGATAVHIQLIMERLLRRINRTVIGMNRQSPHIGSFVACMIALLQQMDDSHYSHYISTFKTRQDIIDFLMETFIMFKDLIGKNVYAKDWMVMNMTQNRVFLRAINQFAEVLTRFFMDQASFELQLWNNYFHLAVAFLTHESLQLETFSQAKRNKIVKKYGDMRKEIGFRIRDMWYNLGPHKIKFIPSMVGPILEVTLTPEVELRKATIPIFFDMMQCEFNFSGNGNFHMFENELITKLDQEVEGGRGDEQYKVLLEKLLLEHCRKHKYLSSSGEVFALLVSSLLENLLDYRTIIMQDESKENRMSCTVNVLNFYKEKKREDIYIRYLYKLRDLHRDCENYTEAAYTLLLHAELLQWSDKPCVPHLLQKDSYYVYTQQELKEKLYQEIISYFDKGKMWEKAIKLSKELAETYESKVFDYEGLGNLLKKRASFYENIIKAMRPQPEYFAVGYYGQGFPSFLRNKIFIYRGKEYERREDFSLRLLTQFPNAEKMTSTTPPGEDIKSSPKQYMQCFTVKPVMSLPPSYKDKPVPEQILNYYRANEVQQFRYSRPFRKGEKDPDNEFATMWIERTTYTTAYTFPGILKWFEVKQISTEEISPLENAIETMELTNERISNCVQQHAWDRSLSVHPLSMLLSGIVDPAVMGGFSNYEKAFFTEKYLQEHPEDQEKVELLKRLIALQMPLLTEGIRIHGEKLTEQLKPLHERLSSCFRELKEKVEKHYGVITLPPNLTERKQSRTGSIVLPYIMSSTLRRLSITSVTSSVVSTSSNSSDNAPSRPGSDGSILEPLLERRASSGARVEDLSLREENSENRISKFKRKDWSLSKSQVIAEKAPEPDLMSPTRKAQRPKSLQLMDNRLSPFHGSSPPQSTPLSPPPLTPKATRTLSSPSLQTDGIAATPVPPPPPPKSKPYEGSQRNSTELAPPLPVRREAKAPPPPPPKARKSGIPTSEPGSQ

The term inhibition denotes the relative decrease from the control value, in per cent. With `O=S1(=O)N(c2ccccc2)C[C@H](O)[C@]12CCN(Cc1ccc(Cl)cc1)C2` (racemic), the Activity in series [1] was 27.7%; in the series on Mus musculus [2], 153.3%; in series [3], 157.59 um3/um2/yr; in series [4], 1.82 micrometer/day; in series [5], 2.96 /millimeter; in [6] it was “Non-Toxic”. Besides, the Activity with Mus musculus [7] was 318.42 um; in series [9], 3.57%; in the series on Mus musculus [11], 112.71%; in the series with Mus musculus [13] it was 187.72 um; in [14], “Non-Toxic”; in series [15], 96.8%. The results for the Activity in the series with Mus musculus [16] and in the series with Mus musculus [17] were 193.5 um and 3.51 /millimeter, respectively. The inhibition entry in series [8] was “inactive”. In addition, in the series with Mus musculus [10], the Activity_index amounted to 1.48. In addition, the inhibition in series [12] was 45%.

The record behind these values is ChEMBL document CHEMBL4699636, “Novel 2,7-Diazaspiro[4,4]nonane Derivatives to Inhibit Mouse and Human Osteoclast Activities and Prevent Bone Loss in Ovariectomized Mice without Affecting Bone Formation” (J Med Chem, 2020).
